In ChEMBL document CHEMBL5376017, “Glucosamine substituted sulfonylureas: IRS-PI3K-PKC-AKT-GLUT4 insulin signalling pathway intriguing agent” (RSC Med Chem, 2024) one finds Activity and viability data, which are given here for eight molecules.

Series [1] deals with Soleus muscle. Put plainly: Downregulation of PKC-alpha expression in insulin resistant Sprague-Dawley rat soleus muscle incubated for 24 hrs by qRT-PCR analysis. It counts as functional, tissue-based. In short, it runs like this:
(§1)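 Isolated rat soleus muscle in gassed (95% O2–5% CO2) Krebs–Henseleit buffer. Insulin resistance induced in four steps: KHB with 0.1% BSA and 1 mM pyruvate for 24 h at 37 °C, then high glucose/insulin for 24 h, then 25 mM glucose for 5 h, then insulin for 30 min. Tissue then exposed in KHB for 24 h. qPCR normalized to β-/γ-actin geometric mean. Mean ± SEM, ANOVA/Duncan.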

Series [2] concerns L6. Put plainly: Upregulation of IRS-1 expression in insulin resistant myotube differentiated rat L6 cells incubated for 24 hrs by qRT-PCR analysis. It counts as functional, cell-based. In short, it runs like this: (§2)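 L6 myoblasts differentiated to myotubes in DMEM with 2% horse serum for 7 days, 2 × 10^4 cells per well. Insulin resistance induced in three steps: 25 mM glucose plus insulin for 24 h, then 5 mM glucose without insulin for 5 h, then insulin for 30 min. Compounds in DMEM with 2% inactivated FBS for 24 h. qPCR normalized to geometric mean of β-actin and γ-actin. Mean ± SEM, one-way ANOVA with Duncan test.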

Series [3] deals with L6. Put plainly: Upregulation of GLUT4 expression in insulin resistant myotube differentiated rat L6 cells incubated for 24 hrs by qRT-PCR analysis. It counts as functional, cell-based. In short, it runs like this:
as §2

Series [4] deals with L6. Description: Downregulation of PKC-alpha expression in insulin resistant myotube differentiated rat L6 cells incubated for 24 hrs by qRT-PCR analysis. It counts as functional, cell-based. The procedure, abridged: as §2
In series [5] the test system is Soleus muscle. Put plainly: Upregulation of PI3K expression in insulin resistant Sprague-Dawley rat soleus muscle incubated for 24 hrs by qRT-PCR analysis. It counts as functional, tissue-based. In short, it runs like this:
as §1

Series [6] relates to L6. Description: Upregulation of PKB/AKT2 expression in insulin resistant myotube differentiated rat L6 cells incubated for 24 hrs by qRT-PCR analysis. It is filed as functional, cell-based. In short, it runs like this:
as §2

For series [7], the system named is Soleus muscle. Description: Upregulation of GLUT4 expression in insulin resistant Sprague-Dawley rat soleus muscle incubated for 24 hrs by qRT-PCR analysis. It counts as functional, tissue-based. The procedure, abridged: as §1
Series [8] has as its system Soleus muscle. Put plainly: Upregulation of PKB/AKT2 insulin resistant Sprague-Dawley rat soleus muscle at 2 uM incubated for 24 hrs by qRT-PCR analysis. It counts as functional, tissue-based. The procedure, abridged:
as §1

In series [9] the test system is Soleus muscle. Put plainly: Upregulation of GLUT4 expression in insulin resistant Sprague-Dawley rat soleus muscle at 1 to 2 uM incubated for 24 hrs by qRT-PCR analysis. It is filed as functional, tissue-based. Particulars: dose 1-2 µM. The procedure, abridged:
as §1

The test system of series [10] is L6. Put plainly: Upregulation of PI3K expression in insulin resistant myotube differentiated rat L6 cells at 1 to 2 uM incubated for 24 hrs by qRT-PCR analysis. It is filed as functional, cell-based. Particulars: dose 1-2 µM. In short, it runs like this:
as §2

Series [11] deals with L6. Put plainly: Upregulation of GLUT4 expression in insulin resistant myotube differentiated rat L6 cells at 1 to 2 uM incubated for 24 hrs by qRT-PCR analysis. It is filed as functional, cell-based. Conditions: dose 1-2 µM. The procedure, abridged:
as §2

Series [12] concerns Soleus muscle. Description: Upregulation of IRS-1 expression in insulin resistant Sprague-Dawley rat soleus muscle at 1 to 2 uM incubated for 24 hrs by qRT-PCR analysis. It is filed as functional, tissue-based. Particulars: dose 1-2 µM. The procedure, abridged:
as §1

Series [13] has as its system L6. Put plainly: Upregulation of IRS-1 expression in insulin resistant myotube differentiated rat L6 cells at 1 to 2 uM incubated for 24 hrs by qRT-PCR analysis. It is filed as functional, cell-based. Particulars: dose 1-2 µM. The procedure, abridged:
as §2

Series [14] deals with L6. Description: Downregulation of PKC-alpha expression in insulin resistant myotube differentiated rat L6 cells at 1 to 2 uM incubated for 24 hrs by qRT-PCR analysis. It is filed as functional, cell-based. Conditions: dose 1-2 µM. The procedure, abridged: as §2
Series [15] deals with Soleus muscle. Put plainly: Upregulation of PI3K expression in insulin resistant Sprague-Dawley rat soleus muscle at 1 to 2 uM incubated for 24 hrs by qRT-PCR analysis. It is filed as functional, tissue-based. Particulars: dose 1-2 µM. In short, it runs like this:
as §1

For series [16], the system named is Soleus muscle. Put plainly: Downregulation of PKC-alpha expression in insulin resistant Sprague-Dawley rat soleus muscle at 1 to 2 uM incubated for 24 hrs by qRT-PCR analysis. It counts as functional, tissue-based. Conditions: dose 1-2 µM. The procedure, abridged:
as §1

Series [17] in a line: Cytotoxicity against rat L6 cells assessed as cell viability at 50 to 250 uM incubated for 24 hrs by MTT assay relative to control. It counts as toxicity, cell-based. Particulars: dose 50-250 µM, read-out: Activity. In short, it runs like this:
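Rat L6 myoblasts, 2 × 10^4 cells per mL, allowed to attach, then exposed for 24 h to five concentrations (50–250 μM) from DMSO stocks; 0.1% DMSO as negative control. MTT at 0.5 mg mL−1 added for 4 h, formazan dissolved in DMSO, absorbance read at 570 nm. Viability calculated against control. Triplicate wells, three independent experiments.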

Series [18] relates to L6. Description: Upregulation of PKB/AKT2 expression in insulin resistant myotube differentiated rat L6 cells at 2 uM incubated for 24 hrs by qRT-PCR analysis. It counts as functional, cell-based. The procedure, abridged:
as §2

Calls of active or inactive are those of the source. The rule behind the calls is not given here.

For the molecule `CN(C)C(=N)NC(=N)N`, the result in series [1], in [2], in series [3], in series [4], in series [5] and in [6] was Active. For the same molecule, the outcome in series [7] was Active.
With `O=C(N[C@H]1C(O)O[C@H](CO)[C@@H](O)[C@@H]1O)NS(=O)(=O)c1ccc(Cl)cc1` (some centres undefined), the outcome in series [8], in series [9], in [10], in [11], in [12] and in [13] was Active. For the same molecule, the outcome in series [14], in series [15], in series [16] and in series [18] was Active. The viability at 24 h, up to 250 µM in series [17] was determined as 50%.
Turning to `Cc1ccc(S(=O)(=O)NC(=O)N[C@H]2C(O)O[C@H](CO)[C@@H](O)[C@@H]2O)cc1` (some centres undefined), the outcome in [8], in series [9], in [10], in series [11], in [12] and in series [13] was Active. The result in series [14], in series [15], in series [16] and in [18] was Active. In addition, the viability at 24 h, up to 250 µM in [17] was 50%.
Take `CC(=O)OC[C@H]1OC(OC(C)=O)[C@H](NC(=O)NS(=O)(=O)c2ccc(Cl)cc2)[C@@H](OC(C)=O)[C@@H]1OC(C)=O` (some centres undefined): the result in series [8], in series [9], in [10], in series [11], in series [12] and in series [13] was Active. The result in series [14], in series [15], in series [16] and in series [18] was Active. In series [17], the viability at 24 h, up to 250 µM was 50%.
In the case of `CC(=O)OC[C@H]1OC(OC(C)=O)[C@H](NC(=O)NS(=O)(=O)c2ccccc2)[C@@H](OC(C)=O)[C@@H]1OC(C)=O` (some centres undefined), the outcome in series [8], in series [9], in series [10], in [11], in series [12] and in series [13] was Active. For the same molecule, the result in series [14], in [15], in series [16] and in [18] was Active. The viability at 24 h, up to 250 µM in series [17] was determined as 50%.
On to `CC(=O)OC[C@H]1OC(OC(C)=O)[C@H](NC(=O)NS(=O)(=O)c2ccc(C)cc2)[C@@H](OC(C)=O)[C@@H]1OC(C)=O` (some centres undefined), for which the result in series [8], in series [9], in series [10], in series [11], in series [12] and in series [13] was Active. The outcome in series [14], in series [15], in series [16] and in [18] was Active. Besides, the viability at 24 h, up to 250 µM in [17] is 50%.
`CCC1=C(C)CN(C(=O)NCCc2ccc(S(=O)(=O)NC(=O)N[C@H]3CC[C@H](C)CC3)cc2)C1=O`: the outcome in series [1], in series [2], in series [4], in [5], in [6] and in series [7] was Active.
For the molecule `O=C(N[C@H]1C(O)O[C@H](CO)[C@@H](O)[C@@H]1O)NS(=O)(=O)c1ccccc1` (some centres undefined), the result in series [8], in [9], in series [10], in series [11], in series [12] and in [13] was Active. The outcome in series [14], in [15], in series [16] and in [18] was Active. For the same molecule, the viability at 24 h, up to 250 µM in series [17] was below 50%.
